Data as given in ChEMBL document CHEMBL5252513, “Identification of a Benzoisoxazoloazepine Inhibitor (CPI-0610) of the Bromodomain and Extra-Terminal (BET) Family as a Candidate for Human Clinical Trials” (J Med Chem, 2016).
The source made the active and inactive calls. The calls are words filed in the database; no cut-off is given here.

Legend:
[1] = Intrinsic clearance in human liver microsomes; assay type: ADME, Microsome; conditions: read-out: CLH
[2] = Protein binding in human plasma; assay type: ADME, cell-free; conditions: read-out: PPB (converted)
[3] = biological target: T1, Bromodomain-containing protein 4 (Homo sapiens, UniProt O60885); assay: Inhibition of BRD4 BD1 (unknown origin) using biotinylated ligand incubated for 60 mins by TR-FRET assay
[4] = Intrinsic clearance in rat liver microsomes; assay type: ADME, Microsome
[5] = Protein binding in mouse plasma; assay type: ADME, cell-free; conditions: read-out: PPB (converted)
[6] = Protein binding in dog plasma; assay type: ADME, cell-free, Canis lupus familiaris; conditions: read-out: PPB (converted)
[7] = Intrinsic clearance in mouse liver microsomes; assay type: ADME, Microsome; conditions: read-out: CLH
[8] = Protein binding in rat plasma; assay type: ADME, cell-free; conditions: read-out: PPB (converted)
[9] = Intrinsic clearance in dog liver microsomes; assay type: ADME, Canis lupus familiaris, Microsome; conditions: read-out: CLH
[10] = biological target: T1, Bromodomain-containing protein 4; assay: Inhibition of BRD4 BD1 in human MV4-11 cells assessed as reduction of MYC RNA expression after 4 hrs by PCR analysis; assay type: cell-based
[11] = Clearance in rat assessed as liver blood flow at 1 mg/kg,iv; assay type: ADME, organism-based; conditions: in vivo
[12] = Volume of distribution at steady state in rat at 1 mg/kg,iv; assay type: ADME, organism-based; conditions: in vivo, read-out: Vdss
[13] = Total clearance in rat at 1 mg/kg,iv; assay type: ADME, organism-based; conditions: in vivo
[14] = Half life in rat plasma at 1 mg/kg,iv; assay type: ADME, organism-based
[15] = Unbound clearance in rat at 1 mg/kg,iv; assay type: ADME, organism-based; conditions: in vivo
[16] = biological target: T1, Bromodomain-containing protein 4; assay: Inhibition of BRD4 BD1 in human Raji cells assessed as reduction of MYC RNA expression after 4 hrs by PCR analysis; assay type: cell-based
MV4-11 [17] = assay: Antitumor activity against human MV4-11 cells xenografted in BALB/c mouse assessed as slower tumor regrowth after drug therapy removal at 2 mg/kg,iv BIW in presence of at 10 mg/kg,sc BID for 28 days and measured after 28 days; assay type: functional, organism-based; conditions: time 28.0 day
[18] = Toxicity against BALB/c mouse plasma xenografted with human MV4-11 cells assessed as body weight loss at 2 mg/kg,iv BIW in presence of at 10 mg/kg,sc BID for 28 days; assay type: organism-based; conditions: in vivo, 672 h, time 28 day
Outline: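 MV-4-11 acute myeloid leukemia mouse xenograft; BET inhibitor given subcutaneously 10 mg/kg twice daily, doxorubicin 2 mg/kg IV twice weekly, alone or combined, for 28 days; body weight change (%) tracked over treatment against vehicle.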

MV4-11 [19] = assay: Antitumor activity against human MV4-11 cells xenografted in BALB/c mouse assessed as modest tumor growth inhibition at 2 mg/kg,iv BIW for 28 days; assay type: functional, organism-based; conditions: time 28.0 day
MV4-11 [20] = assay: Antitumor activity against human MV4-11 cells xenografted in BALB/c mouse assessed as complete tumor growth inhibition at 2 mg/kg,iv BIW in presence of at 10 mg/kg,sc BID for 28 days; assay type: functional, organism-based; conditions: time 28.0 day
[21] = Cmax in rat at 5 mg/kg,po; assay type: ADME, organism-based; parameters: dose 5 mg/kg, route po; conditions: in vivo
[22] = Tmax in rat at 5 mg/kg,po; assay type: ADME, organism-based; conditions: in vivo
[23] = Unbound AUC in rat at 5 mg/kg,po; assay type: ADME, organism-based; conditions: in vivo
[24] = AUC (0 to infinity) in rat at 5 mg/kg,po; assay type: ADME, organism-based; parameters: dose 5 mg/kg, route po; conditions: in vivo
[25] = Oral bioavailability in rat at 5 mg/kg; assay type: ADME, organism-based; conditions: in vivo
[26] = Unbound AUC in rat at 10 mg/kg,po; assay type: ADME, organism-based; conditions: in vivo
[27] = Tmax in rat at 10 mg/kg,po; assay type: ADME, organism-based; conditions: in vivo
[28] = Oral bioavailability in rat at 10 mg/kg; assay type: ADME, organism-based; conditions: in vivo
[29] = Cmax in rat at 10 mg/kg,po; assay type: ADME, organism-based; parameters: dose 10 mg/kg, route po; conditions: in vivo
[30] = AUC (0 to infinity) in rat at 10 mg/kg,po; assay type: ADME, organism-based; parameters: dose 10 mg/kg, route po; conditions: in vivo

SMILES	predicted hepatic clearance [1]	fraction unbound [2]	IC50 [3]	predicted hepatic clearance (CLH) [4]	fraction unbound [5]	fraction unbound [6]	predicted hepatic clearance [7]	fraction unbound [8]	predicted hepatic clearance [9]	EC50 [10]	other results
Cc1noc2c1-c1ccccc1C(c1ccc(Cl)cc1)=NC2	15 mL/min/kg	0.01		40 mL/min/kg	0.01	< 0.01	52 mL/min/kg	0.01	29 mL/min/kg		
Cc1noc2c1-c1ccc(-c3cn(C)cn3)cc1C(c1ccc(Cl)cc1)=N[C@H]2CC(N)=O	11 mL/min/kg	0.14	11 nM	< 10 mL/min/kg	0.11	0.11	28 mL/min/kg	0.14	23 mL/min/kg	30 nM	
CCNC(=O)NC1N=C(c2ccc(Cl)cc2)c2ccccc2-c2c(C)noc21 (stereo unspecified)	13 mL/min/kg	0.03	33 nM	29 mL/min/kg	0.03	0.02	38 mL/min/kg	0.02	21 mL/min/kg	100 nM	
Cc1noc2c1-c1ccc(=O)n(C)c1C(c1ccc(Cl)cc1)=NC2			750 nM							2900 nM	
Cc1noc2c1-c1ccc(-c3ccc(N)nc3)cc1C(c1ccc(Cl)cc1)=N[C@H]2CC(N)=O	13 mL/min/kg	0.04	7 nM	34 mL/min/kg	0.02	0.02	36 mL/min/kg	0.09	25 mL/min/kg	33 nM	QH [11]: 230%; Vd [12]: 5.4 L/kg; clearance [13]: 127 mL/min/kg; half-life [14]: 40.8 min; CL free [15]: 1400 mL/min/kg
Cc1noc2c1-c1ccccc1C(c1ccc(Cl)cc1)=N[C@H]2CC(N)C(F)(F)F (stereo partly specified)	13 mL/min/kg	0.01	11000 nM	38 mL/min/kg	0.01	0.01	41 mL/min/kg	0.01	27 mL/min/kg	> 4000 nM	
Cc1noc2c1-c1ccccc1C(c1ccc(Cl)cc1)=NN2			880 nM								
Cc1noc2c1-c1ccnc(N)c1C(c1ccc(Cl)cc1)=NC2			90 nM								EC50 [16]: 720 nM
COc1cccc2c1C(=O)c1c(O)c3c(c(O)c1C2=O)C[C@@](O)(C(=O)CO)C[C@@H]3O[C@H]1C[C@H](N)[C@H](O)[C@H](C)O1 [DOXORUBICIN]											Activity (MV4-11 [17]): Active; Activity [18]: Non-Toxic; Activity (MV4-11 [19]): Active; Activity (MV4-11 [20]): Active
COCCNC(=O)C[C@@H]1N=C(c2ccc(Cl)cc2)c2ccccc2-c2c(C)noc21	19 mL/min/kg	< 0.01	56 nM	45 mL/min/kg	0.01	0.03	82 mL/min/kg	0.07	30 mL/min/kg	270 nM	fAUC [26]: 0.084 µM·h; Tmax [27]: 40.2 min; bioavailability [28]: 11%; QH [11]: 66%; Cmax [29]: 380 nM; Vd [12]: 1.8 L/kg; clearance [13]: 36.7 mL/min/kg; half-life [14]: 72 min; AUC(0-inf) [30]: 1.2 µM·h; CL free [15]: 517 mL/min/kg

Now from value to molecule, other results behind:

predicted hepatic clearance [1]	fraction unbound [2]	IC50 [3]	predicted hepatic clearance (CLH) [4]	fraction unbound [5]	fraction unbound [6]	predicted hepatic clearance [7]	fraction unbound [8]	predicted hepatic clearance [9]	EC50 [10]	SMILES	other results
11 mL/min/kg	0.1	52 nM	49 mL/min/kg	0.07	0.08	78 mL/min/kg	0.1	29 mL/min/kg	170 nM	Cc1ccc(C2=N[C@@H](CC(N)=O)c3onc(C)c3-c3ccccc32)cc1	
20 mL/min/kg	0.02	15000 nM	27 mL/min/kg	0.01	0.02	32 mL/min/kg		29 mL/min/kg	4000 nM	Cc1noc2c1-c1ccccc1C(c1ccc(Cl)cc1)=NC2C(N)=O (stereo unspecified)	
11 mL/min/kg	0.02	13 nM	37 mL/min/kg	0.02	0.02	47 mL/min/kg	0.04	24 mL/min/kg	140 nM	Cc1cccc2c1C(c1ccc(Cl)cc1)=N[C@@H](CC(N)=O)c1onc(C)c1-2	Cmax [21]: 1200 nM; Tmax [22]: 120 min; QH [11]: 76%; fAUC [23]: 0.2 µM·h; Vd [12]: 2.5 L/kg; clearance [13]: 41.7 mL/min/kg; AUC(0-inf) [24]: 4.9 µM·h; half-life [14]: 59.4 min; CL free [15]: 1050 mL/min/kg; bioavailability [25]: 92%
18 mL/min/kg	0.02	52 nM	42 mL/min/kg	0.01	0.02	61 mL/min/kg	0.04	29 mL/min/kg	210 nM	CCNC(=O)C[C@@H]1N=C(c2ccc(Cl)cc2)c2ccccc2-c2c(C)noc21	
